Columns and labels:
Assay type in all cases: functional
Mus musculus [1] = species: Mus musculus; assay: Compound was evaluated for antineoplastic activity against mice bearing B6 melanoma.
How it was run: (§1)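 B16 melanoma tissue was dispersed in serum-free Fischer's medium (1 g per 5 mL), and 0.2 mL was implanted ip per mouse. Starting 24 h after implantation, drug was given ip once daily for 6 days across a range of doses, as a suspension in 20% aq. Tween 80 and isotonic saline. Groups were five mice; vehicle controls were included. %T/C was mean survival time of treated over control ×100.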

Mus musculus [2] = species: Mus musculus; assay: Compound was evaluated for antineoplastic activity against mice bearing L1210 leukemia. Average change in body weight from onset to termination of therapy..
How it was run: (§2)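 In L1210-bearing mice, dosing was ip once daily for 6 days, beginning 24 h after implantation, with groups of five. The vehicle was a Tween 80/saline suspension. Body weight was recorded, and the read-out was the mean % change in body weight from the start to the end of therapy.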

Mus musculus [3] = species: Mus musculus; assay: Compound was evaluated for antineoplastic activity against mice bearing L1210 leukemia.
How it was run: (§3)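 L1210 leukemia was carried and implanted ip in mice as in earlier work. Starting 24 h after implantation, drug was given ip once daily for 6 days across a range of doses, as a Tween 80/saline suspension. Survival was scored as %T/C, the mean survival of treated over control ×100.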

Mus musculus [4] = assay: Compound was evaluated for antineoplastic activity against mice bearing L1210 leukemia. Optimum effective daily dose administered once daily for 6 consecutive days; how it was run: as §3
Mus musculus [5] = assay: Compound was evaluated for antineoplastic activity against mice bearing […], Optimum effective daily dose administered once daily for 6 consecutive days; how it was run: as §1
Mus musculus [6] = species: Mus musculus; assay: Compound was evaluated for antineoplastic activity against mice bearing B16 melanoma; how it was run: as §1
Mus musculus [7] = species: Mus musculus; assay: Compound was evaluated for antineoplastic activity against mice bearing L1210 leukemia. Average change in body weight from onset to termination of therapy; how it was run: as §2
Mus musculus [8] = assay: Compound was evaluated for antineoplastic activity against mice bearing B16 melanoma, optimum effective daily dose administered once daily for 6 consecutive days; how it was run: as §1
Mus musculus [9] = assay: Compound was evaluated for antineoplastic activity against mice bearing L1210 leukemia, optimum effective daily dose administered once daily for 6 consecutive days; how it was run: as §3
Mus musculus [10] = species: Mus musculus; assay: Compound was evaluated for antineoplastic activity against mice bearing B16 melanoma.; how it was run: as §1

SMILES | Average change in body weight (Mus musculus [1]) | T/C (Mus musculus [1]) | Average change in body weight (Mus musculus [2]) | T/C (Mus musculus [3]) | OD (Mus musculus [4]) | OD (Mus musculus [5]) | Average change in body weight (Mus musculus [6]) | Max T/C (Mus musculus [6]) | Average change in body weight (Mus musculus [7]) | OD (Mus musculus [8]) | OD (Mus musculus [9]) | Average change in body weight (Mus musculus [10])
Cc1ccc(S(=O)(=O)N(C)NP(=O)(c2ccccc2)c2ccccc2)cc1 | 0.7% | 112% | 5.8% | 100% | 50 mg/kg | 150 mg/kg | – | – | – | – | – | –
Cc1ccc(S(=O)(=O)N(C)NS(=O)(=O)Cc2ccccc2)cc1 | – | – | – | – | – | – | -2.4% | 172% | 10.8% | 50 mg/kg | 50 mg/kg | –
Cc1ccc(S(=O)(=O)N(C)NC(=O)c2ccc([N+](=O)[O-])cc2)cc1 | 3.9% | 97% | -6.3% | 133% | 100 mg/kg | 50 mg/kg | – | – | – | – | – | –
CCS(=O)(=O)NN(C)S(=O)(=O)c1ccc(C)cc1 | – | – | – | – | – | – | -1.1% | – | – | 50 mg/kg | – | –
Cc1ccc(S(=O)(=O)NN(C)S(=O)(=O)c2ccc(C)cc2)cc1 | – | – | – | – | – | – | – | – | 3.7% | 150 mg/kg | 50 mg/kg | -2.7%
Cc1ccc(S(=O)(=O)N(C)NSc2ccccc2[N+](=O)[O-])cc1 | -2% | 99% | 15.5% | 151% | 50 mg/kg | 100 mg/kg | – | – | – | – | – | –
Cc1ccc(S(=O)(=O)N(C)NP(=O)(Oc2ccccc2)Oc2ccccc2)cc1 | 7.4% | 91% | 20.9% | 99% | 150 mg/kg | 100 mg/kg | – | – | – | – | – | –
Cc1ccc(S(=O)(=O)N(C)NC(=O)c2ccccc2)cc1 | 6.8% | 96% | 7.5% | 167% | 50 mg/kg | 150 mg/kg | – | – | – | – | – | –
Cc1ccc(S(=O)(=O)N(C)NC(=O)/C=C/c2ccccc2)cc1 | 1.8% | 94% | 14.8% | 94% | 50 mg/kg | 150 mg/kg | – | – | – | – | – | –
Cc1ccc(S(=O)(=O)N(C)NS(C)(=O)=O)cc1 | – | – | – | – | – | – | -1.9% | – | -7.9% | 10 mg/kg | 30 mg/kg | –

Reference: ChEMBL document CHEMBL1123321, “Synthesis and evaluation of 2-substituted 1-methyl-1-(4-tolylsulfonyl)hydrazines as antineoplastic agents” (1986)
